Test results taken from paper PMC10666245 (ACS Omega, 2023).

Tested on: not listed separately
Test: Radical scavenging activity, DPPH assay
Settings: at 500 μM, 30 min, 37 °C
Summary of the method: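 DPPH (250 μM in methanol) was mixed with an equal volume of test compound prepared at 1 mM in methanol. Reference antioxidants were run alongside, with DMSO as negative control. A515 was read after 30 min at 37 °C, in triplicate. Scavenging = 100 × (control Abs − sample Abs)/control Abs.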

Molecule | radical scavenging activity (DPPH) [%]
COc1cc(/C=C/C(=O)N2CCC(Cc3ccccc3)CC2)ccc1O [Compound 6b, (E)-1-(4-Benzyl-1-piperidyl)-3-(4-hydroxy-3-methoxy-phenyl)prop-2-en-1-one] | 28
O=C(c1ccc(O)c(O)c1)N1CCC(Cc2ccccc2)CC1 [Compound 5a, (4-Benzyl-1-piperidyl)-(3,4-dihydroxyphenyl)methanone] | 42
O=C(/C=C/c1ccc(O)c(O)c1)N1CCN(Cc2ccccc2)CC1 [Compound 3a, (E)-1-(4-Benzylpiperazin-1-yl)-3-(3,4-dihydroxyphenyl)prop-2-en-1-one] | 29
O=C(/C=C/c1ccc(O)c(O)c1)N1CCN(c2ccccc2)CC1 [Compound 4a, (E)-3-(3,4-Dihydroxyphenyl)-1-(4-phenylpiperazin-1-yl)prop-2-en-1-one] | 65.0
COc1cc(C(=O)N2CCC(Cc3ccccc3)CC2)ccc1O [Compound 5b, (4-Benzyl-1-piperidyl)-(4-hydroxy-3-methoxy-phenyl)methanone] | 10

Tested on: not listed separately
Test: Cytotoxicity against mammalian cells
Assay type: cell-based
Settings: mouse, NCTC clone L929 murine fibroblast cells
Summary of the method: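 Murine NCTC fibroblasts (ATCC clone 929) were grown in RPMI-1640 with 10% FBS, counted by hemocytometer and seeded at 6 × 10^4/well. They were exposed to test compound at 200–1.5 μM for 48 h at 37 °C in humidified 5% CO2. Viability was read by MTT, and CC50 was derived by nonlinear regression.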

Molecule | CC50 at 48 h [µM]
O=C(/C=C/c1ccc(O)c(O)c1)N1CCN(c2ccccc2)CC1 [Compound 4a, (E)-3-(3,4-Dihydroxyphenyl)-1-(4-phenylpiperazin-1-yl)prop-2-en-1-one] | 57.2 ± 2

Tested on: mushroom tyrosinase
Test: Mushroom tyrosinase inhibition, diphenolase assay
Assay type: biochemical, Agaricus bisporus (mushroom)
Settings: at 200 μM (asterisk), L-DOPA substrate
Summary of the method: (§1)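 Test compound came from 10 mM DMSO stocks. […] Enzyme, diluted to 500 U/mL before plating, was preincubated 15 min with test compound, then substrate was added. A490 was read every 3 min up to 30 min.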

Molecule | % inhibition ±SD Diphenolase
COc1cc(/C=C/C(=O)N2CCC(Cc3ccccc3)CC2)ccc1O [Compound 6b, (E)-1-(4-Benzyl-1-piperidyl)-3-(4-hydroxy-3-methoxy-phenyl)prop-2-en-1-one] | (12.0 ± 1.5%)
O=C(/C=C/c1ccc(O)c(O)c1)N1CCC(Cc2ccccc2)CC1 [Compound 6a, (E)-1-(4-Benzyl-1-piperidyl)-3-(3,4-dihydroxyphenyl)prop-2-en-1-one] | (18.5 ± 1.1%)
O=C(c1ccc(O)c(O)c1)N1CCC(Cc2ccccc2)CC1 [Compound 5a, (4-Benzyl-1-piperidyl)-(3,4-dihydroxyphenyl)methanone] | (30.9 ± 3.9%)
O=C(c1ccc(O)cc1)N1CCC(Cc2ccccc2)CC1 [Compound 5d, (4-Benzyl-1-piperidyl)-(4-hydroxyphenyl)methanone] | (14.7 ± 1.6%)
O=C(/C=C/c1ccc(O)cc1)N1CCC(Cc2ccccc2)CC1 [Compound 6d, (E)-1-(4-Benzyl-1-piperidyl)-3-(4-hydroxyphenyl)prop-2-en-1-one] | (20.3 ± 1.3%)
COc1cc(C(=O)N2CCC(Cc3ccccc3)CC2)ccc1O [Compound 5b, (4-Benzyl-1-piperidyl)-(4-hydroxy-3-methoxy-phenyl)methanone] | (13.2 ± 0.8%)

Same assay, conditions: at 500 μM, L-DOPA substrate

Molecule | % inhibition 500 μM ±SD Diphenolase
O=C(c1ccc(Cl)cc1)N1CCN(Cc2ccccc2)CC1 [Compound 1e, 1-Benzyl-4-(4-chlorobenzoyl)piperazine] | (45.2 ± 7.6%)
COc1ccc(C(=O)N2CCN(Cc3ccccc3)CC2)cc1 [Compound 1c, (4-Benzylpiperazin-1-yl)-(4-methoxyphenyl)methanone] | (44.2 ± 3.0%)
COc1ccc(/C=C/C(=O)N2CCN(Cc3ccccc3)CC2)cc1 [Compound 3c, (E)-1-(4-Benzylpiperazin-1-yl)-3-(4-methoxyphenyl)prop-2-en-1-one] | (43.5 ± 2.3%)
O=C(O)/C=C/c1ccc(O)cc1 [pCA, p-coumaric acid, reference compound] | (16.4 ± 13.0%)
COc1cc(/C=C/C(=O)N2CCN(c3ccccc3)CC2)ccc1O [Compound 4b, (E)-3-(4-Hydroxy-3-methoxyphenyl)-1-(4-phenylpiperazin-1-yl)prop-2-en-1-one] | (51.5 ± 3.2%)
O=C(c1ccc(O)cc1)N1CCN(Cc2ccccc2)CC1 [Compound 1d, (4-Benzylpiperazin-1-yl)-(4-hydroxyphenyl)methanone] | (35.2 ± 3.3%)
O=C(/C=C/c1ccc(O)cc1)N1CCN(Cc2ccccc2)CC1 [Compound 3d, (E)-1-(4-Benzylpiperazin-1-yl)-3-(4-hydroxyphenyl)prop-2-en-1-one] | (43.0 ± 2.9%)
O=C(c1ccc(O)c(O)c1)N1CCN(c2ccccc2)CC1 [Compound 2a, (3,4-Dihydroxyphenyl)-(4-phenylpiperazin-1-yl)methanone] | (27.7 ± 3.0%)
COc1cc(C(=O)N2CCN(c3ccccc3)CC2)ccc1O [Compound 2b, (4-Hydroxy-3-methoxyphenyl)-(4-phenylpiperazin-1-yl)methanone] | (24.3 ± 4.1%)
COc1ccc(C(=O)N2CCN(c3ccccc3)CC2)cc1 [Compound 2c, (4-Methoxyphenyl)-(4-phenylpiperazin-1-yl)methanone] | (31.1 ± 5.3%)
COc1cc(/C=C/C(=O)N2CCN(Cc3ccccc3)CC2)ccc1O [Compound 3b, (2E)-1-(4-Benzylpiperazin-1-yl)-3-(4-hydroxy-3-methoxyphenyl)prop-2-en-1-one] | (42.3 ± 3.4%)
COc1cc(C(=O)N2CCN(Cc3ccccc3)CC2)ccc1O [Compound 1b, (4-Benzylpiperazin-1-yl)(4-hydroxy-3-methoxyphenyl)methanone] | (41.6 ± 1.2%)
COc1ccc(C(=O)N2CCC(Cc3ccccc3)CC2)cc1 [Compound 5c, 4-Benzyl-1-(4-methoxybenzoyl)piperidine] | (30.5 ± 1.6%)
(E)-1-(1-Benzylpiperidin-4-yl)-3-(4-methoxyphenyl)prop-2-en-1-one [Compound 6c] | (22.1 ± 3.1%)
O=C(c1ccc(O)c(O)c1)N1CCN(Cc2ccccc2)CC1 [Compound 1a, (4-Benzylpiperazin-1-yl)-(3,4-dihydroxyphenyl)methanone] | (37.0 ± 2.7%)

Same assay, conditions: mushroom tyrosinase, L-DOPA substrate, pH 6.5

Molecule | pIC50 ±SEM Diphenolase
O=C(/C=C/c1ccc(O)c(O)c1)N1CCN(Cc2ccccc2)CC1 [Compound 3a, (E)-1-(4-Benzylpiperazin-1-yl)-3-(3,4-dihydroxyphenyl)prop-2-en-1-one] | 4.18 ± 0.03

Same assay, conditions: read-out: IC50 tyrosinase inhibition, diphenolase; L-DOPA substrate

Molecule | IC50 [µM]
O=C(/C=C/c1ccc(O)c(O)c1)N1CCN(Cc2ccccc2)CC1 [Compound 3a, (E)-1-(4-Benzylpiperazin-1-yl)-3-(3,4-dihydroxyphenyl)prop-2-en-1-one] | < 100

Tested on: mushroom tyrosinase
Test: Mushroom tyrosinase inhibition, monophenolase assay
Assay type: biochemical, Agaricus bisporus (mushroom)
Settings: at 200 μM (asterisk), L-tyrosine substrate
Summary of the method: as §1

Molecule | % inhibition ±SD Monophenolase
O=C(/C=C/c1ccc(O)cc1)N1CCC(Cc2ccccc2)CC1 [Compound 6d, (E)-1-(4-Benzyl-1-piperidyl)-3-(4-hydroxyphenyl)prop-2-en-1-one] | (48.3 ± 1.1%)

Same assay, conditions: mushroom tyrosinase, L-tyrosine substrate, pH 6.5

Molecule | pIC50 ±SEM Monophenolase
O=C(c1ccc(Cl)cc1)N1CCN(Cc2ccccc2)CC1 [Compound 1e, 1-Benzyl-4-(4-chlorobenzoyl)piperazine] | 4.37 ± 0.04
COc1cc(/C=C/C(=O)N2CCC(Cc3ccccc3)CC2)ccc1O [Compound 6b, (E)-1-(4-Benzyl-1-piperidyl)-3-(4-hydroxy-3-methoxy-phenyl)prop-2-en-1-one] | 4.53 ± 0.01
COc1ccc(C(=O)N2CCN(Cc3ccccc3)CC2)cc1 [Compound 1c, (4-Benzylpiperazin-1-yl)-(4-methoxyphenyl)methanone] | 3.94 ± 0.06
COc1ccc(/C=C/C(=O)N2CCN(Cc3ccccc3)CC2)cc1 [Compound 3c, (E)-1-(4-Benzylpiperazin-1-yl)-3-(4-methoxyphenyl)prop-2-en-1-one] | 3.86 ± 0.04
O=C(O)/C=C/c1ccc(O)cc1 [pCA, p-coumaric acid, reference compound] | 4.00 ± 0.01
COc1cc(/C=C/C(=O)N2CCN(c3ccccc3)CC2)ccc1O [Compound 4b, (E)-3-(4-Hydroxy-3-methoxyphenyl)-1-(4-phenylpiperazin-1-yl)prop-2-en-1-one] | 4.50 ± 0.04
O=C(c1ccc(O)cc1)N1CCN(Cc2ccccc2)CC1 [Compound 1d, (4-Benzylpiperazin-1-yl)-(4-hydroxyphenyl)methanone] | 4.11 ± 0.05
O=C(/C=C/c1ccc(O)cc1)N1CCN(Cc2ccccc2)CC1 [Compound 3d, (E)-1-(4-Benzylpiperazin-1-yl)-3-(4-hydroxyphenyl)prop-2-en-1-one] | 4.54 ± 0.03
O=C(/C=C/c1ccc(O)c(O)c1)N1CCC(Cc2ccccc2)CC1 [Compound 6a, (E)-1-(4-Benzyl-1-piperidyl)-3-(3,4-dihydroxyphenyl)prop-2-en-1-one] | 4.56 ± 0.01
O=C(c1ccc(O)c(O)c1)N1CCC(Cc2ccccc2)CC1 [Compound 5a, (4-Benzyl-1-piperidyl)-(3,4-dihydroxyphenyl)methanone] | 4.74 ± 0.04
O=C(c1ccc(O)c(O)c1)N1CCN(c2ccccc2)CC1 [Compound 2a, (3,4-Dihydroxyphenyl)-(4-phenylpiperazin-1-yl)methanone] | 4.42 ± 0.04
COc1cc(C(=O)N2CCN(c3ccccc3)CC2)ccc1O [Compound 2b, (4-Hydroxy-3-methoxyphenyl)-(4-phenylpiperazin-1-yl)methanone] | 3.85 ± 0.03
COc1ccc(C(=O)N2CCN(c3ccccc3)CC2)cc1 [Compound 2c, (4-Methoxyphenyl)-(4-phenylpiperazin-1-yl)methanone] | 3.54 ± 0.05
O=C(c1ccc(O)cc1)N1CCC(Cc2ccccc2)CC1 [Compound 5d, (4-Benzyl-1-piperidyl)-(4-hydroxyphenyl)methanone] | 4.59 ± 0.01
COc1cc(/C=C/C(=O)N2CCN(Cc3ccccc3)CC2)ccc1O [Compound 3b, (2E)-1-(4-Benzylpiperazin-1-yl)-3-(4-hydroxy-3-methoxyphenyl)prop-2-en-1-one] | 4.16 ± 0.02
COc1cc(C(=O)N2CCN(Cc3ccccc3)CC2)ccc1O [Compound 1b, (4-Benzylpiperazin-1-yl)(4-hydroxy-3-methoxyphenyl)methanone] | 4.49 ± 0.02
COc1cc(C(=O)N2CCC(Cc3ccccc3)CC2)ccc1O [Compound 5b, (4-Benzyl-1-piperidyl)-(4-hydroxy-3-methoxy-phenyl)methanone] | 4.99 ± 0.01
COc1ccc(C(=O)N2CCC(Cc3ccccc3)CC2)cc1 [Compound 5c, 4-Benzyl-1-(4-methoxybenzoyl)piperidine] | 4.67 ± 0.01
(E)-1-(1-Benzylpiperidin-4-yl)-3-(4-methoxyphenyl)prop-2-en-1-one [Compound 6c] | 4.85 ± 0.07
O=C(c1ccc(O)c(O)c1)N1CCN(Cc2ccccc2)CC1 [Compound 1a, (4-Benzylpiperazin-1-yl)-(3,4-dihydroxyphenyl)methanone] | 4.42 ± 0.04

Same assay, conditions: read-out: IC50 tyrosinase inhibition, monophenolase; L-tyrosine substrate

Molecule | IC50 [µM]
O=C(/C=C/c1ccc(O)c(O)c1)N1CCN(Cc2ccccc2)CC1 [Compound 3a, (E)-1-(4-Benzylpiperazin-1-yl)-3-(3,4-dihydroxyphenyl)prop-2-en-1-one] | < 100
